High-throughput results deposited in PubChem BioAssay by Johns Hopkins Ion Channel Center.
hERG protect – compounds protecting human hERG from proarrhythmic drug block; activation (rescue from dofetilide block), less the hit threshold, % at 10 µM; 0.51% of 310,000 active; Q12809; AID 1511; CHO-hERG, FluxOR thallium flux, dofetilide IC70 present;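 active means activation above the mean of controls blocked by dofetilide plus 5 SD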;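 further: thallium influx through hERG after potassium depolarization seen as dye fluorescence rise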
Target sequence (Q12809 whole entry, looked up): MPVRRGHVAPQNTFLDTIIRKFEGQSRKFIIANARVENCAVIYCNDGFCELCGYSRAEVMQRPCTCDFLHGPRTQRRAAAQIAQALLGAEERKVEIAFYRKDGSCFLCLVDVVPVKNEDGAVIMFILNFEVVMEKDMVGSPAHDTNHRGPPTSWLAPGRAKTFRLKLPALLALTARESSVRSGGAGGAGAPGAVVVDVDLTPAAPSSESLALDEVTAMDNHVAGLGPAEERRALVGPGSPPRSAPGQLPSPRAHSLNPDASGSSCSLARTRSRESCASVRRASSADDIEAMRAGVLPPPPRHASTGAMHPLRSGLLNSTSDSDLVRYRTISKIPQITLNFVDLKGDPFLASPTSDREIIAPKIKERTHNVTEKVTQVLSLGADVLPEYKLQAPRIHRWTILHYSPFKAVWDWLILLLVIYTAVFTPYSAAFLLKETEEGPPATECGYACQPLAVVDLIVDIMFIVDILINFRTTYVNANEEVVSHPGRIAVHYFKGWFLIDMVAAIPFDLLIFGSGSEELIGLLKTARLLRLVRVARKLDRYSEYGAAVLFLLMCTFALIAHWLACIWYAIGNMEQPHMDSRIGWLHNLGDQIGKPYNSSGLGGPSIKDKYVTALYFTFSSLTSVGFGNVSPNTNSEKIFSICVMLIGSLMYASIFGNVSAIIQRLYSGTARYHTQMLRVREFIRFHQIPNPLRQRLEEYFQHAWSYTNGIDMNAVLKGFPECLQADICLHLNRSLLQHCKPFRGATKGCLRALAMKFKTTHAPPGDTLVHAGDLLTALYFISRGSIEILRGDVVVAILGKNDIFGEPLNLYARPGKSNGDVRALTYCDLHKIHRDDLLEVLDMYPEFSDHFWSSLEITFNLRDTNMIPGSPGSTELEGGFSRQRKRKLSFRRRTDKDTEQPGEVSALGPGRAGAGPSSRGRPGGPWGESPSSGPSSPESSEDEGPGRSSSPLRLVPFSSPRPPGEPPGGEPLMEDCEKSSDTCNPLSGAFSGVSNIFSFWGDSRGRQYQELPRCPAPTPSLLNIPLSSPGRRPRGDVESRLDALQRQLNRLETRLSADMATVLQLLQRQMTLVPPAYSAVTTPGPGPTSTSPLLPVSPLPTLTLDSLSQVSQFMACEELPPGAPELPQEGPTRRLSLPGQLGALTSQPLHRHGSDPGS
KCNQ1 act – human KCNQ1 channel potentiation or activation | AID 2648 | B-score at 10 µM | CHO-K1 KCNQ1, thallium flux FluxOR fluorescence; active compounds read high | 0.35% of 310,000 active | P51787;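 active means fluorescence ratio B-score, a plate-corrected score, at least three library SD, with initial intensity B-score within 5 SD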
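Assay system: stable KCNQ1 CHO-K1 line; medium: assay buffer, equal DMSO in all wells; timing: 90 min dye loading and 20 min compound exposure, both at room temperature; technique: kinetic FluxOR thallium fluorescence, 10-s 1-Hz baseline, 110-s post-stimulus read; read-out basis: B score of baseline-normalized fluorescence ratio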
KCNK9 block – inhibitors of human KCNK9 two-pore domain potassium channel; 1.2% of 310,000 active; AID 488922; HEK293 KCNK9, FluxOR thallium flux fluorescence; active compounds read low; Q9NPC2; B-score at 10 µM;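 active means ratio B-score over 3 SD below the library mean, with starting fluorescence within 5 SD of its mean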;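 further: negative B-score means less thallium flux so channel inhibition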
Kir21 inh – inhibitors of mouse Kir2.1 inward-rectifier potassium channel | P35561 | HEK293-Kir2.1, FluxOR thallium flux fluorescence; active compounds read low | B-score at 10 µM | 0.85% of 310,000 active;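 active means fluorescence ratio B-score at or below minus 3 SD of library scores, with starting-brightness B-score within 2 SD, cut at about -4.2 in these data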;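 further: channel flux triggered by added potassium and thallium sulfate stimulus; B-score of peak minus minimum fluorescence over baseline after thallium stimulus; more negative B-score means stronger Kir2.1 block with less thallium influx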
KCNQ1 inh – inhibitors of human KCNQ1 potassium channel | P51787 | CHO-K1 KCNQ1, FluxOR thallium flux fluorescence; active compounds read high | B-score at 10 µM | 1.3% of 310,000 active | AID 2642;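 active means compounds whose thallium flux B-score, printed positive for inhibition, exceeds three library SD while starting fluorescence stays within three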;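 further: channel opened by potassium depolarization with thallium stimulus after 20 min compound exposure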
KCNK3 block – human KCNK3 channel inhibition, primary screen; O14649; CHO-KCNK3 thallium flux, FluxOR fluorescence; active compounds read low; 0.84% of 340,000 active; B-score at 10 µM;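 active means B-score under library mean minus 4 SD, starting fluorescence ratio at most library mean plus 5 SD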;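 further: more negative B-score means stronger inhibition of thallium flux through KCNK3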
The depositor's hits bear a star; i = inactive; · = no result given. In the library only some 3.8% were active in any assay of this set; here they are far more common.

SMILES	hERG protect	KCNQ1 act	KCNK9 block	Kir21 inh	KCNQ1 inh	KCNK3 block
CCCc1cnc(NCCNCC(O)COc2ccc(Cl)c(Cl)c2)nc1 (centres undefined)	-33	i	i	-6.5*	i	i
Cc1nc2ccccc2n1CC(=O)OCC(=O)NCCc1ccccc1	-7	i	i	1.4	i	i
O=C(/C=C/c1cccc([N+](=O)[O-])c1)NCCSCc1ccc(Cl)cc1Cl	-13	i	-14*	-0.58	i	i
CN(C)CCN(C)Cc1ccccc1Sc1cccc2ccccc12	-17	i	i	-7.1*	i	i
Nc1ccccc1-n1c(=O)n(Cc2ccccc2F)c(=O)c2[nH]cnc21	-1	i	i	0.25	i	i
CC(c1ccccc1)N1C(=O)c2ccc(C(=O)Nc3ccccc3C(=O)O)cc2C1=O (centres undefined)	-18	i	i	0.06	i	i
COCc1nc2ccccc2n1Cc1cccc(C)c1	-7	i	i	-0.4	i	i
COc1ccc(CCn2c(C)nc3c(c(=O)c4ccccc4n3C)c2=O)cc1	-3	i	i	-1.2	i	i
Cc1cccc(OC(=O)NCCOC(=O)N(O)c2ccc(Cl)cc2)c1	-10	i	i	-0.58	6*	i
OCCN1CCN(CC(O)COc2ccc(C34CC5CC(CC(C5)C3)C4)cc2)CC1 (centres undefined)	-21	i	i	-4.4*	i	i
Cc1ccc(C(=O)NCCNc2ccc([N+](=O)[O-])cc2C(F)(F)F)cc1	-5	i	i	-1.1	i	i
Oc1ccc(C[C@H]2CNCCN2CCC23CC4CC(CC(C4)C2)C3)cc1	-3	i	i	-0.66	6*	i
Cc1ccc(C)c(S(=O)(=O)N2CCCOC2CNC(=O)C(=O)NCCc2ccco2)c1 (centres undefined)	-7	i	i	-0.99	i	i
CCc1c2ccccc2nn1-c1ccccc1C(=O)C(C)=O	-2	i	i	-4.8*	i	i
O=C1C(Cc2ccccc2)Nc2ncnc(N3CCc4ccccc4C3)c2N1Cc1ccc(Br)cc1 (centres undefined)	-13	i	-7.7*	0.97	i	·
O=C(c1ccc(F)cc1)N(c1ccccn1)C1CCCCC1	-2	i	i	-0.02	i	i
C[C@@]12C(=O)Nc3cc(F)c(F)cc3C(=O)N1[C@H]1c3cc(Cl)ccc3OC[C@@H]1[C@@H]2c1ccccc1	·	·	·	·	·	i
CCOC(=O)N1CCN(S(=O)(=O)c2ccc3c(c2)OCC(=O)N3)CC1	10*	i	i	0.79	i	i
CN(C)CCCn1c(N)c(S(=O)(=O)c2ccccc2)c2nc3ccccc3nc21	-17	i	i	0.35	i	i
CC1CN(Cc2ccccc2)c2ccccc2NC1=S (centres undefined)	-9	i	i	-4.2*	i	i
Cc1ccc2c(c1)c1c3n2CCN(C(=O)CCl)C3CCC1 (centres undefined)	-15	i	i	-8.8*	i	i
CCC(Oc1ccccc1)C(=O)Nc1ccc(-c2nnc(-c3ccco3)o2)cc1 (centres undefined)	-9	i	-7.3*	0.03	i	i
O=C(O)CSc1cccc2cccnc12	-6	i	i	1	i	i
S=c1[nH]cnc2scc(-c3ccc(Cl)cc3)c12	23*	19*	i	-0.01	i	i
O=C(NNC(=O)c1ccccc1O)c1ccc(NS(=O)(=O)c2ccc(F)c(F)c2)cc1	-29	i	i	-0.98	6*	i
SMILES	hERG protect	KCNQ1 act	KCNK9 block	Kir21 inh	KCNQ1 inh	KCNK3 block
COc1ccc(-[n+]2c(C)cc(/C=C3\Sc4ccccc4N3C)cc2C)cc1	-46	i	i	-14	23*	i
CCc1nnc(NS(=O)(=O)c2ccc(NC(=O)OC)cc2)s1	-11	i	i	0	i	i
COc1ccccc1CNS(=O)(=O)c1cc(C)ccc1OC	-7	i	i	-5.6*	i	i
Cn1c(CC(=O)Nc2ccccc2C(F)(F)F)c(Sc2ccccc2)c2ccccc21	-12	i	i	1.8	i	i
O=C(NCC(O)c1ccc([N+](=O)[O-])cc1)C1=COCCO1 (centres undefined)	·	·	·	·	·	i
CCc1ccc(C2CC(=O)N3CN(c4ccccc4)CSC3=C2C#N)cc1 (centres undefined)	-2	i	i	-0.36	i	i
OCCNC(=S)c1ccccc1	-3	i	i	0.26	i	i
Cc1cc2ccccc2n1CCNC(=O)C(C)Oc1ccccc1 (centres undefined)	-12	i	i	-1.9	i	i
COC(=O)C12CC3CC(C1)CC(n1cnc(Cl)n1)(C3)C2	-6	i	i	0.53	i	i
CCC(=O)N(Cc1c(C)nn(-c2ccccc2)c1Cl)c1ccc(Cl)cc1	-13	i	i	-6.5	6*	i
Cc1ccccc1CCN1CCCC(CN(C)CC(C)(C)C)C1 (centres undefined)	-10	i	i	-0.31	i	i
O=C(COC(=O)/C=C/c1cccc(C(F)(F)F)c1)NC(=O)NCc1ccco1	·	·	·	·	·	i
O=S(=O)(c1ccc2c(c1)OCCO2)N1CCN(c2ncnc3sccc23)CC1	-14	i	i	1.4	6*	i
CCOC(=O)C1=C(COC(=O)c2ccco2)NC(=O)NC1CC (centres undefined)	·	·	·	·	·	i
COc1ccc(Br)cc1/C=C/C(=O)NC(=S)Nc1ccc(CN2CCOCC2)cc1	-19	i	i	-0.02	8*	i
O=c1c2ccccc2[nH]c(=S)n1C1CCCCC1	9.3*	9*	i	0.68	i	i
O=C(C[C@@H]1C/C=C\C[C@@H](Cc2ccc(F)cc2)C(=O)OCCNC1=O)NCCO	·	·	·	·	·	i
COCCCNC(=O)CSc1nc2ccccc2c(=O)n1CCCN1CCCCC1	-1	i	i	-1.5	i	i
Cc1cccc2cc3c(N)c(C(=O)Nc4ccc(N5CCOCC5)cc4)sc3nc12	-1	i	i	-2.9	i	-11*
Cc1ccn(-c2ccc(NC(=O)c3cccs3)cc2)n1	-6	i	i	0.87	i	i
CC1C/C(=N/Nc2ccc([N+](=O)[O-])cc2[N+](=O)[O-])CC(C)(C)C1 (centres undefined)	-8	i	i	-0.84	7*	i
CC1CCN(C(=O)CCC(=O)N2CC(C)Oc3ccccc32)CC1 (centres undefined)	-9	i	i	0.29	i	i
COc1ccc(NC(=O)CSc2nnc(CNC(=O)COc3ccc(Cl)cc3)o2)cc1	-7	i	i	1.7	i	i
